# Tested on: U2OS
# Test: Multiplex assay against U2OS
# Type: toxicity, cell-based
# Conditions: human
# Procedure, shortened: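 Compound was added to live cells that had been stained at seeding with Hoechst33342, BioTracker Green Microtubule Cytoskeleton Dye, MitoTracker Red and Annexin V Alexa Fluor 680, and imaging followed on a CQ1 microscope at 37°C and 5% CO2. CellPathfinder machine-learning gating divided cells into Hoechst high-intensity objects or normal cells, normal cells into healthy, pyknosed or fragmented nuclei, and pyknosed cells into mitotic or apoptotic. Tubulin, mitochondrial-mass and membrane-permeability phenotypes are per cents of healthy-nucleus cells.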
# [1] = 12 h, 1 µM, compound concentration 1 uM, replicate 1
# [2] = 12 h, 1 µM, compound concentration 1 uM, replicate 2
# [3] = 12 h, 10 µM, compound concentration 10 uM, replicate 1
# [4] = 12 h, 10 µM, compound concentration 10 uM, replicate 2
# [5] = 24 h, 1 µM, compound concentration 1 uM, replicate 1
# [6] = 24 h, 1 µM, compound concentration 1 uM, replicate 2
# [7] = 24 h, 10 µM, compound concentration 10 uM, replicate 1
# [8] = 24 h, 10 µM, compound concentration 10 uM, replicate 2
# [9] = 48 h, 1 µM, compound concentration 1 uM, replicate 1
# [10] = 48 h, 1 µM, compound concentration 1 uM, replicate 2
# [11] = 48 h, 10 µM, compound concentration 10 uM, replicate 1
# [12] = 48 h, 10 µM, compound concentration 10 uM, replicate 2
smiles,measurement,setting,value
COc1ccc2[nH]c(I)c(CCNC(C)=O)c2c1 [IODOMELATONIN],Population Apoptotic (%),[1],68%
same,Population Fragmented Nuclei (%),[1],19%
same,Population Healthy Nuclei (%),[1],74%
same,Population Hoechst High Intensity Objects (%),[1],2%
same,Population Membrane Permeable-Phenotype (%),[1],4%
same,Population Mitochondria Different-Phenotype (%),[1],3%
same,Population Mitotic Cells (%),[1],31%
same,Population Normal (%),[1],97%
same,Population Pyknosed Nuclei (%),[1],5%
same,Population Tubulin-Different-Phenotype (%),[1],1%
same,Total Cell Count,[1],282
same,Population Apoptotic (%),[2],37%
same,Population Fragmented Nuclei (%),[2],11%
same,Population Healthy Nuclei (%),[2],83%
same,Population Hoechst High Intensity Objects (%),[2],0%
same,Population Membrane Permeable-Phenotype (%),[2],5%
same,Population Mitochondria Different-Phenotype (%),[2],1%
same,Population Mitotic Cells (%),[2],62%
same,Population Normal (%),[2],99%
same,Population Tubulin-Different-Phenotype (%),[2],2%
same,Total Cell Count,[2],156
same,Population Apoptotic (%),[3],77%
same,Population Fragmented Nuclei (%),[3],25%
same,Population Healthy Nuclei (%),[3],64%
same,Population Hoechst High Intensity Objects (%),[3],3%
same,Population Membrane Permeable-Phenotype (%),[3],2%
same,Population Mitochondria Different-Phenotype (%),[3],1%
same,Population Mitotic Cells (%),[3],22%
same,Population Normal (%),[3],96%
same,Population Pyknosed Nuclei (%),[3],9%
same,Population Tubulin-Different-Phenotype (%),[3],1%
same,Total Cell Count,[3],231
same,Population Apoptotic (%),[4],80%
same,Population Fragmented Nuclei (%),[4],41%
same,Population Healthy Nuclei (%),[4],54%
same,Population Hoechst High Intensity Objects (%),[4],0%
same,Population Membrane Permeable-Phenotype (%),[4],10%
same,Population Mitochondria Different-Phenotype (%),[4],6%
same,Population Mitotic Cells (%),[4],20%
same,Population Normal (%),[4],99%
same,Population Pyknosed Nuclei (%),[4],3%
same,Population Tubulin-Different-Phenotype (%),[4],2%
same,Total Cell Count,[4],134
same,Population Apoptotic (%),[5],86%
same,Population Fragmented Nuclei (%),[5],16%
same,Population Healthy Nuclei (%),[5],75%
same,Population Hoechst High Intensity Objects (%),[5],1%
same,Population Membrane Permeable-Phenotype (%),[5],3%
same,Population Mitochondria Different-Phenotype (%),[5],1%
same,Population Mitotic Cells (%),[5],13%
same,Population Normal (%),[5],98%
same,Population Pyknosed Nuclei (%),[5],8%
same,Population Tubulin-Different-Phenotype (%),[5],2%
same,Total Cell Count,[5],354
same,Population Apoptotic (%),[6],80%
same,Population Fragmented Nuclei (%),[6],15%
same,Population Healthy Nuclei (%),[6],78%
same,Population Membrane Permeable-Phenotype (%),[6],8%
same,Population Mitochondria Different-Phenotype (%),[6],0%
same,Population Mitotic Cells (%),[6],20%
same,Population Pyknosed Nuclei (%),[6],5%
same,Total Cell Count,[6],179
same,Population Apoptotic (%),[7],95%
same,Population Fragmented Nuclei (%),[7],25%
same,Population Healthy Nuclei (%),[7],66%
same,Population Hoechst High Intensity Objects (%),[7],1%
same,Population Membrane Permeable-Phenotype (%),[7],4%
same,Population Mitochondria Different-Phenotype (%),[7],1%
same,Population Mitotic Cells (%),[7],4%
same,Population Normal (%),[7],98%
same,Population Pyknosed Nuclei (%),[7],8%
same,Population Tubulin-Different-Phenotype (%),[7],1%
same,Total Cell Count,[7],273
same,Population Apoptotic (%),[8],88%
same,Population Fragmented Nuclei (%),[8],34%
same,Population Healthy Nuclei (%),[8],59%
same,Population Membrane Permeable-Phenotype (%),[8],7%
same,Population Mitochondria Different-Phenotype (%),[8],5%
same,Population Mitotic Cells (%),[8],11%
same,Population Pyknosed Nuclei (%),[8],5%
same,Population Tubulin-Different-Phenotype (%),[8],2%
same,Total Cell Count,[8],153
same,Population Apoptotic (%),[9],92%
same,Population Fragmented Nuclei (%),[9],12%
same,Population Healthy Nuclei (%),[9],79%
same,Population Hoechst High Intensity Objects (%),[9],1%
same,Population Membrane Permeable-Phenotype (%),[9],5%
same,Population Mitochondria Different-Phenotype (%),[9],2%
same,Population Mitotic Cells (%),[9],7%
same,Population Normal (%),[9],98%
same,Population Pyknosed Nuclei (%),[9],7%
same,Population Tubulin-Different-Phenotype (%),[9],3%
same,Total Cell Count,[9],509
same,Population Apoptotic (%),[10],86%
same,Population Fragmented Nuclei (%),[10],13%
same,Population Healthy Nuclei (%),[10],81%
same,Population Membrane Permeable-Phenotype (%),[10],4%
same,Population Mitotic Cells (%),[10],13%
same,Population Pyknosed Nuclei (%),[10],5%
same,Total Cell Count,[10],284
same,Population Apoptotic (%),[11],97%
same,Population Fragmented Nuclei (%),[11],21%
same,Population Healthy Nuclei (%),[11],68%
same,Population Hoechst High Intensity Objects (%),[11],2%
same,Population Membrane Permeable-Phenotype (%),[11],5%
same,Population Mitochondria Different-Phenotype (%),[11],0%
same,Population Mitotic Cells (%),[11],2%
same,Population Normal (%),[11],97%
same,Population Pyknosed Nuclei (%),[11],9%
same,Population Tubulin-Different-Phenotype (%),[11],2%
same,Total Cell Count,[11],373
same,Population Apoptotic (%),[12],100%
same,Population Fragmented Nuclei (%),[12],29%
same,Population Healthy Nuclei (%),[12],65%
same,Population Hoechst High Intensity Objects (%),[12],0%
same,Population Membrane Permeable-Phenotype (%),[12],7%
same,Population Mitochondria Different-Phenotype (%),[12],5%
same,Population Mitotic Cells (%),[12],0%
same,Population Normal (%),[12],99%
same,Population Pyknosed Nuclei (%),[12],5%
same,Population Tubulin-Different-Phenotype (%),[12],4%
same,Total Cell Count,[12],209
Cc1cc(-c2ccc3c(c2)CC[C@H]3N2CC3(CCN(C(=O)Cc4cn5cc(C)sc5n4)CC3)C2)ncn1 [PF-5190457],Population Apoptotic (%),[1],82%
same,Population Fragmented Nuclei (%),[1],24%
same,Population Healthy Nuclei (%),[1],65%
same,Population Hoechst High Intensity Objects (%),[1],1%
same,Population Membrane Permeable-Phenotype (%),[1],7%
same,Population Mitochondria Different-Phenotype (%),[1],3%
same,Population Mitotic Cells (%),[1],17%
same,Population Normal (%),[1],98%
same,Population Pyknosed Nuclei (%),[1],9%
same,Population Tubulin-Different-Phenotype (%),[1],4%
same,Total Cell Count,[1],239
same,Population Apoptotic (%),[2],63%
same,Population Fragmented Nuclei (%),[2],21%
same,Population Healthy Nuclei (%),[2],66%
same,Population Hoechst High Intensity Objects (%),[2],0%
same,Population Membrane Permeable-Phenotype (%),[2],4%
same,Population Mitotic Cells (%),[2],36%
same,Population Normal (%),[2],100%
same,Population Pyknosed Nuclei (%),[2],11%
same,Population Tubulin-Different-Phenotype (%),[2],3%
same,Total Cell Count,[2],93
same,Population Apoptotic (%),[3],61%
same,Population Fragmented Nuclei (%),[3],18%
same,Population Healthy Nuclei (%),[3],66%
same,Population Hoechst High Intensity Objects (%),[3],2%
same,Population Membrane Permeable-Phenotype (%),[3],7%
same,Population Mitochondria Different-Phenotype (%),[3],5%
same,Population Mitotic Cells (%),[3],38%
same,Population Normal (%),[3],97%
same,Population Pyknosed Nuclei (%),[3],14%
same,Population Tubulin-Different-Phenotype (%),[3],5%
same,Total Cell Count,[3],238
same,Population Apoptotic (%),[4],71%
same,Population Fragmented Nuclei (%),[4],14%
same,Population Healthy Nuclei (%),[4],74%
same,Population Hoechst High Intensity Objects (%),[4],1%
same,Population Membrane Permeable-Phenotype (%),[4],8%
same,Population Mitochondria Different-Phenotype (%),[4],10%
same,Population Mitotic Cells (%),[4],28%
same,Population Normal (%),[4],98%
same,Population Pyknosed Nuclei (%),[4],11%
same,Population Tubulin-Different-Phenotype (%),[4],6%
same,Total Cell Count,[4],126
same,Population Apoptotic (%),[5],69%
same,Population Fragmented Nuclei (%),[5],25%
same,Population Healthy Nuclei (%),[5],66%
same,Population Hoechst High Intensity Objects (%),[5],1%
same,Population Membrane Permeable-Phenotype (%),[5],8%
same,Population Mitochondria Different-Phenotype (%),[5],3%
same,Population Mitotic Cells (%),[5],30%
same,Population Normal (%),[5],98%
same,Population Pyknosed Nuclei (%),[5],8%
same,Population Tubulin-Different-Phenotype (%),[5],5%
same,Total Cell Count,[5],282
same,Population Apoptotic (%),[6],33%
same,Population Fragmented Nuclei (%),[6],21%
same,Population Healthy Nuclei (%),[6],76%
same,Population Hoechst High Intensity Objects (%),[6],0%
same,Population Membrane Permeable-Phenotype (%),[6],6%
same,Population Mitochondria Different-Phenotype (%),[6],1%
same,Population Mitotic Cells (%),[6],66%
same,Population Normal (%),[6],99%
same,Population Pyknosed Nuclei (%),[6],2%
same,Population Tubulin-Different-Phenotype (%),[6],2%
same,Total Cell Count,[6],126
same,Population Apoptotic (%),[7],67%
same,Population Fragmented Nuclei (%),[7],18%
same,Population Healthy Nuclei (%),[7],72%
same,Population Hoechst High Intensity Objects (%),[7],2%
same,Population Membrane Permeable-Phenotype (%),[7],3%
same,Population Mitochondria Different-Phenotype (%),[7],0%
same,Population Mitotic Cells (%),[7],32%
same,Population Normal (%),[7],97%
same,Population Pyknosed Nuclei (%),[7],9%
same,Population Tubulin-Different-Phenotype (%),[7],1%
same,Total Cell Count,[7],295
same,Population Apoptotic (%),[8],84%
same,Population Healthy Nuclei (%),[8],69%
same,Population Hoechst High Intensity Objects (%),[8],1%
same,Population Membrane Permeable-Phenotype (%),[8],11%
same,Population Mitochondria Different-Phenotype (%),[8],8%
same,Population Mitotic Cells (%),[8],15%
same,Population Normal (%),[8],98%
same,Population Pyknosed Nuclei (%),[8],12%
same,Population Tubulin-Different-Phenotype (%),[8],4%
same,Total Cell Count,[8],154
same,Population Apoptotic (%),[9],84%
same,Population Fragmented Nuclei (%),[9],20%
same,Population Healthy Nuclei (%),[9],71%
same,Population Hoechst High Intensity Objects (%),[9],0%
same,Population Membrane Permeable-Phenotype (%),[9],7%
same,Population Mitochondria Different-Phenotype (%),[9],4%
same,Population Mitotic Cells (%),[9],15%
same,Population Normal (%),[9],99%
same,Population Pyknosed Nuclei (%),[9],8%
same,Population Tubulin-Different-Phenotype (%),[9],4%
same,Total Cell Count,[9],402
same,Population Apoptotic (%),[10],66%
same,Population Fragmented Nuclei (%),[10],16%
same,Population Healthy Nuclei (%),[10],78%
same,Population Hoechst High Intensity Objects (%),[10],2%
same,Population Membrane Permeable-Phenotype (%),[10],4%
same,Population Mitochondria Different-Phenotype (%),[10],2%
same,Population Mitotic Cells (%),[10],33%
same,Population Normal (%),[10],97%
same,Population Pyknosed Nuclei (%),[10],5%
same,Population Tubulin-Different-Phenotype (%),[10],2%
same,Total Cell Count,[10],184
same,Population Apoptotic (%),[11],74%
same,Population Fragmented Nuclei (%),[11],16%
same,Population Healthy Nuclei (%),[11],71%
same,Population Hoechst High Intensity Objects (%),[11],3%
same,Population Membrane Permeable-Phenotype (%),[11],5%
same,Population Mitochondria Different-Phenotype (%),[11],2%
same,Population Mitotic Cells (%),[11],25%
same,Population Normal (%),[11],96%
same,Population Pyknosed Nuclei (%),[11],12%
same,Population Tubulin-Different-Phenotype (%),[11],3%
same,Total Cell Count,[11],389
same,Population Apoptotic (%),[12],76%
same,Population Fragmented Nuclei (%),[12],18%
same,Population Membrane Permeable-Phenotype (%),[12],11%
same,Population Mitochondria Different-Phenotype (%),[12],6%
same,Population Mitotic Cells (%),[12],23%
same,Population Pyknosed Nuclei (%),[12],10%
same,Population Tubulin-Different-Phenotype (%),[12],4%
same,Total Cell Count,[12],217

# Source: ChEMBL document CHEMBL5058577, “EUbOPEN Chemogenomics Library 2 (Multiplex)” (2022)
